In ChEMBL document CHEMBL3046780, “Syntheses and herbicidal activity of new triazolopyrimidine-2-sulfonamides as acetohydroxyacid synthase inhibitor” (Bioorg Med Chem, 2010):

Experiments:
Brassica juncea = assay: Post-emergence herbicidal activity against Brassica juncea assessed as growth inhibition at 150 g ai/ha measured 15 days post compound treatment under green house conditions; type: functional; conditions: 360 h, read-out: GI
Method in brief: (§1)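 Compounds formulated as 100 g/L emulsifiable concentrate (DMF solvent, Tween-80 emulsifier), diluted with water, sprayed post-emergence on pot-grown weeds in clay soil (pH 6.5, 1.6% organic matter). Seeds sown 1-3 cm deep, grown at 15-30 °C. Dicots were treated at the 2-leaf stage and monocots at the 1-leaf stage. Untreated and DMF-treated controls were included. Injury was rated visually 15 days after treatment.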

Poa annua = assay: Post-emergence herbicidal activity against Poa annua assessed as growth inhibition at 150 g ai/ha measured 15 days post compound treatment under green house conditions; type: functional; conditions: 360 h, read-out: GI; method in brief: as §1
Amaranthus retroflexus = assay: Post-emergence herbicidal activity against Amaranthus retroflexus assessed as growth inhibition at 150 g ai/ha measured 15 days post compound treatment under green house conditions; type: functional; conditions: 360 h, read-out: GI; method in brief: as §1
Echinochloa crus-galli = assay: Post-emergence herbicidal activity against Echinochloa crus-galli (barnyard grass) assessed as growth inhibition at 150 g ai/ha measured 15 days post compound treatment under green house conditions; type: functional; conditions: 360 h, read-out: GI; method in brief: as §1
Eclipta prostrata = assay: Post-emergence herbicidal activity against Eclipta prostrata assessed as growth inhibition at 150 g ai/ha measured 15 days post compound treatment under green house conditions; type: functional; conditions: 360 h, read-out: GI; method in brief: as §1
Digitaria sanguinalis = assay: Post-emergence herbicidal activity against Digitaria sanguinalis (hairy crabgrass) assessed as growth inhibition at 150 g ai/ha measured 15 days post compound treatment under green house conditions; type: functional; conditions: 360 h, read-out: GI; method in brief: as §1
[1] = biological target: T1, Acetolactate synthase, chloroplastic (Arabidopsis thaliana, UniProt P17597)
T1 sequence (P17597 whole entry): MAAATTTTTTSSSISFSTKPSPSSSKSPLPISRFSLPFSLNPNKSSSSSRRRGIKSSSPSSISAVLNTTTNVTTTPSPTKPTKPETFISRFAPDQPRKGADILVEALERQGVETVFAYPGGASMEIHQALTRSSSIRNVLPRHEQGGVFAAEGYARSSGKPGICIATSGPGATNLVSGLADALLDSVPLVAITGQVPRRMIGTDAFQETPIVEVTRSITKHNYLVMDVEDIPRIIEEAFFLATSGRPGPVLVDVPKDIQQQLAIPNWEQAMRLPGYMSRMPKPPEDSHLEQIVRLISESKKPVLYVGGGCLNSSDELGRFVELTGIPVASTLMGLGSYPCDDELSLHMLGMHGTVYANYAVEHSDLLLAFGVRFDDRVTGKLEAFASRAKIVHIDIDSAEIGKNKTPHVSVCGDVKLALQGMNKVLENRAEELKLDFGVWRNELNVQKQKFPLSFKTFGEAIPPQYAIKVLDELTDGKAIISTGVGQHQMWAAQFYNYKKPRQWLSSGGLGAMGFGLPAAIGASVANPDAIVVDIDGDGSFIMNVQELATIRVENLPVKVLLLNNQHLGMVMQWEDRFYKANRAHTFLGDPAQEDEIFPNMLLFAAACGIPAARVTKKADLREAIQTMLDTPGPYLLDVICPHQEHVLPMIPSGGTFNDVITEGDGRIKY

| Structure (SMILES) | inhibition of growth at 150 g/ha (Brassica juncea) [%] | inhibition of growth at 150 g/ha (Poa annua) [%] | inhibition of growth at 150 g/ha (Amaranthus retroflexus) [%] | inhibition of growth at 150 g/ha (Echinochloa crus-galli) [%] | inhibition of growth at 150 g/ha (Eclipta prostrata) [%] | inhibition of growth at 150 g/ha (Digitaria sanguinalis) [%] | Ki [1] [µM] |
| --- | --- | --- | --- | --- | --- | --- | --- |
| COc1ccn2nc(S(=O)(=O)Nc3ccc(Br)cc3)nc2n1 | < 50 | < 50 | < 50 | < 50 | < 50 | < 50 | > 1000 |
| COc1ccn2nc(S(=O)(=O)Nc3ccccc3Br)nc2n1 | ≥ 80 | < 50 | 50 | < 50 | ≥ 80 | < 50 | 22.6 |
| COc1ccn2nc(S(=O)(=O)Nc3ccc(OC(F)(F)F)cc3)nc2n1 | < 50 | < 50 | < 50 | < 50 | < 50 | < 50 | > 1000 |
| Cc1nc(C)n2nc(S(=O)(=O)Nc3ccc(F)c(F)c3F)nc2c1Cl | < 50 | < 50 | < 50 | < 50 | < 50 | < 50 | > 1000 |
| Cc1nc(C)n2nc(S(=O)(=O)Nc3ccccc3F)nc2c1Cl | 50 | < 50 | 50 | < 50 | 50 | < 50 | 25.8 |
| Cc1cc2nc(S(=O)(=O)Nc3ccc(F)c(F)c3F)nn2c(C)n1 | < 50 | < 50 | < 50 | < 50 | 50 | < 50 | > 1000 |
| Cc1nc(C(F)(F)F)cc2nc(S(=O)(=O)Nc3ccc(F)c(F)c3F)nn12 | < 50 | < 50 | < 50 | < 50 | 50 | < 50 | > 1000 |
| Cc1nc(C)n2nc(S(=O)(=O)Nc3ccc(C(F)(F)F)cc3)nc2c1Cl | < 50 | < 50 | 50 | < 50 | 50 | < 50 | > 1000 |
| Cc1cc2nc(S(=O)(=O)Nc3ccccc3F)nn2c(C)n1 | 50 | < 50 | 50 | < 50 | 50 | < 50 | 27.7 |
| Cc1nc(C(F)(F)F)cc2nc(S(=O)(=O)Nc3ccccc3F)nn12 | 50 | < 50 | 50 | < 50 | 50 | < 50 | 569 |
| Cc1nc(C(F)(F)F)cc2nc(S(=O)(=O)Nc3cc(F)ccc3F)nn12 | < 50 | < 50 | < 50 | < 50 | < 50 | < 50 | – |
| Cc1cc2nc(S(=O)(=O)Nc3ccc(C(F)(F)F)cc3Cl)nn2c(C)n1 | < 50 | < 50 | < 50 | < 50 | < 50 | < 50 | 178 |
| Cc1cc2nc(S(=O)(=O)Nc3cc(Cl)ccc3C)nn2c(C)n1 | < 50 | < 50 | < 50 | < 50 | 50 | < 50 | 7.75 |
| Cc1cc2nc(S(=O)(=O)Nc3cc(F)ccc3F)nn2c(C)n1 | < 50 | < 50 | < 50 | < 50 | < 50 | < 50 | 28.1 |
| COc1ccn2nc(S(=O)(=O)Nc3c(F)cccc3F)nc2n1 | ≥ 90 | – | ≥ 90 | < 50 | ≥ 90 | < 50 | 18.5 |
| COc1ccn2nc(S(=O)(=O)Nc3cc(F)c(F)c(F)c3)nc2n1 | < 50 | < 50 | < 50 | < 50 | < 50 | < 50 | > 1000 |
| COc1ccn2nc(S(=O)(=O)Nc3cc(F)ccc3F)nc2n1 | 50 | < 50 | 50 | < 50 | 50 | < 50 | 53.3 |
| COc1ccn2nc(S(=O)(=O)Nc3ccccc3F)nc2n1 | 50 | < 50 | 50 | < 50 | ≥ 80 | < 50 | 25.9 |
